ChEMBL document CHEMBL1149639, “Anti-tumor agents 255: novel glycyrrhetinic acid-dehydrozingerone conjugates as cytotoxic agents” (2007)
Calls of active or inactive are those of the source. No cut-off for these calls is given here.

Columns and labels:
Format in all cases: functional
PC-3 = test: Cytotoxicity against human PC3 cells; details: read-out: ED50 (the source's name)
Outline: (§1)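 Sulforhodamine B assay after Rubinstein et al. Cells grown at 37 °C, humidified 5% CO2, in RPMI-1640 with 10% (v/v) FBS and 100 μg/mL kanamycin. Seeding density set per line to give final A562 of 1-2.5. Stocks in DMSO, final DMSO <1% (v/v). Two-day drug exposure, absorbance at 562 nm. ED50 (50% absorbance reduction vs untreated) interpolated from dose-response. Tests in duplicate.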

HCT-8 = test: Cytotoxicity against human HCT8 cells; details: read-out: ED50 (the source's name); outline: as §1
1A9 = test: Cytotoxicity against human 1A9 cells; details: for EC50: read-out: ED50 (the source's name); outline: as §1
ZR-75-1 = test: Cytotoxicity against human ZR751 cells; details: for EC50: read-out: ED50 (the source's name); outline: as §1
A549 = test: Cytotoxicity against human A549 cells; details: for EC50: read-out: ED50 (the source's name); outline: as §1
KB [1] = test: Cytotoxicity against human KB cells by sulforhodamine B assay; details: for EC50: read-out: ED50 (the source's name); outline: as §1
[2] = (§2) Cytotoxicity against human KB-VIN cells; details: KBVIN, read-out: ED50 (the source's name); outline: as §1
DU-145 = test: Cytotoxicity against human DU145 cells; details: read-out: ED50 (the source's name); outline: as §1
KB-VIN [3] = test: (§3) Cytotoxicity against human KB-VIN cells by sulforhodamine B assay; outline: as §1
KB [4] = test: Cytotoxicity against human KB cells; details: for EC50: read-out: ED50 (the source's name); outline: as §1
LNCaP = test: Cytotoxicity against human LN-Cap cells; details: read-out: ED50 (the source's name); outline: as §1
KB-VIN [5] = test: as §2; outline: as §1
[6] = as §3; details: KBVIN, read-out: ED50 (the source's name); outline: as §1

Row | SMILES | EC50 (PC-3) | EC50 (HCT-8) | EC50 (1A9) | Activity (ZR-75-1) | Activity (A549) | Activity (KB [1]) | EC50 [2] | EC50 (DU-145) | Activity (KB-VIN [3]) | EC50 (KB [4]) | EC50 (LNCaP) | EC50 (ZR-75-1) | EC50 (A549) | Activity (KB-VIN [5]) | Activity (KB [4]) | Activity (1A9) | EC50 (KB [1]) | EC50 [6]
1 | CC1(C)[C@@H](O)CC[C@]2(C)[C@H]3C(=O)C=C4[C@@H]5C[C@@](C)(C(=O)O)CC[C@]5(C)CC[C@@]4(C)[C@]3(C)CC[C@@H]12 [ENOXOLONE] | > 21 µM | 19500 nM | > 21000 nM | inactive | inactive | inactive | > 21 µM | > 21 µM | inactive | > 21000 nM | > 21 µM | – | – | – | – | – | – | –
2 | COc1cccc(/C=C/C(C)=O)c1OC(=O)[C@@]1(C)CC[C@]2(C)CC[C@]3(C)C(=CC(=O)[C@@H]4[C@@]5(C)CC[C@H](O)C(C)(C)[C@@H]5CC[C@]43C)[C@@H]2C1 | 1.1 µM | 1900 nM | 800 nM | – | – | – | 2.8 µM | 3.6 µM | – | 800 nM | 2.8 µM | 3000 nM | 2200 nM | – | – | – | – | –
3 | CCOc1cc(/C=C/C(C)=O)ccc1OC(=O)[C@@]1(C)CC[C@]2(C)CC[C@]3(C)C(=CC(=O)[C@@H]4[C@@]5(C)CC[C@H](O)C(C)(C)[C@@H]5CC[C@]43C)[C@@H]2C1 | 3.3 µM | 2700 nM | 1100 nM | – | – | – | 1.7 µM | 5.8 µM | – | 1800 nM | 1.1 µM | 5200 nM | 1700 nM | – | – | – | – | –
4 | CC(=O)/C=C/c1cccc(F)c1OC(=O)[C@@]1(C)CC[C@]2(C)CC[C@]3(C)C(=CC(=O)[C@@H]4[C@@]5(C)CC[C@H](O)C(C)(C)[C@@H]5CC[C@]43C)[C@@H]2C1 | 1.6 µM | 2200 nM | 1300 nM | – | – | – | 8.7 µM | 2.7 µM | – | 3000 nM | 4.4 µM | 2700 nM | 3200 nM | – | – | – | – | –
5 | COc1cccc(/C=C/C(=O)c2ccccc2)c1OC(=O)[C@@]1(C)CC[C@]2(C)CC[C@]3(C)C(=CC(=O)[C@@H]4[C@@]5(C)CC[C@H](O)C(C)(C)[C@@H]5CC[C@]43C)[C@@H]2C1 | 14.1 µM | > 14000 nM | 13300 nM | – | – | – | – | > 14 µM | – | 9900 nM | 14.1 µM | > 14000 nM | > 14000 nM | inactive | – | – | – | –
6 | COc1cccc2c1C(=O)c1c(O)c3c(c(O)c1C2=O)C[C@@](O)(C(=O)CO)C[C@@H]3O[C@H]1C[C@H](N)[C@H](O)[C@H](C)O1 [DOXORUBICIN] | 0.26 µM | 1200 nM | 20 nM | – | – | – | 4.97 µM | 0.15 µM | – | 100 nM | 0.04 µM | 40 nM | 180 nM | – | – | – | – | –
7 | COc1cc(/C=C/C(=O)c2ccccc2)ccc1OC(=O)[C@@]1(C)CC[C@]2(C)CC[C@]3(C)C(=CC(=O)[C@@H]4[C@@]5(C)CC[C@H](O)C(C)(C)[C@@H]5CC[C@]43C)[C@@H]2C1 | > 14 µM | > 14000 nM | > 14000 nM | inactive | – | – | – | > 14 µM | – | – | > 14 µM | – | > 14000 nM | inactive | inactive | – | – | –
8 | CC1(C)CC[C@]2(C(=O)O)CC[C@]3(C)C(=CC[C@@H]4[C@@]5(C)CC[C@H](O)C(C)(C)[C@@H]5CC[C@]43C)[C@@H]2C1 | – | – | – | – | – | inactive | – | – | inactive | – | – | – | – | – | – | – | – | –
9 | COc1cc(/C=C/C(C)=O)ccc1OC(=O)[C@]12CCC(C)(C)C[C@H]1C1=CC[C@@H]3[C@@]4(C)CC[C@H](O)C(C)(C)[C@@H]4CC[C@@]3(C)[C@]1(C)CC2 | – | – | – | – | – | inactive | – | – | inactive | – | – | – | – | – | – | – | – | –
10 | COc1ccc(/C=C/C(=O)c2ccccc2)c(OC(=O)[C@@]2(C)CC[C@]3(C)CC[C@]4(C)C(=CC(=O)[C@@H]5[C@@]6(C)CC[C@H](O)C(C)(C)[C@@H]6CC[C@]54C)[C@@H]3C2)c1 | > 14 µM | > 14000 nM | – | inactive | inactive | – | > 14 µM | 13 µM | – | > 14000 nM | > 14 µM | – | – | – | – | inactive | – | –
11 | C[C@H]1[C@H](C)CC[C@]2(C(=O)O)CC[C@]3(C)C(=CC[C@@H]4[C@@]5(C)CC[C@H](O)C(C)(C)[C@@H]5CC[C@]43C)[C@H]12 [URSOLIC ACID] | – | – | – | – | – | – | – | – | – | – | – | – | – | – | – | – | 8.3 µM | 8.1 µM
12 | COc1ccc(/C=C/C(C)=O)cc1OC(=O)[C@@]1(C)CC[C@]2(C)CC[C@]3(C)C(=CC(=O)[C@@H]4[C@@]5(C)CC[C@H](O)C(C)(C)[C@@H]5CC[C@]43C)[C@@H]2C1 | 2.8 µM | 2000 nM | 1600 nM | – | – | – | 1.9 µM | 9.9 µM | – | 900 nM | 6.5 µM | 1900 nM | 2800 nM | – | – | – | – | –
13 | COc1cc(/C=C/C(C)=O)ccc1O [DEHYDROZINGERONE] | > 52 µM | > 52000 nM | 33900 nM | – | – | inactive | – | > 52 µM | inactive | – | 51 µM | > 52000 nM | > 52000 nM | inactive | inactive | – | – | –
14 | COc1ccc(/C=C/C(=O)c2ccccc2)cc1OC(=O)[C@@]1(C)CC[C@]2(C)CC[C@]3(C)C(=CC(=O)[C@@H]4[C@@]5(C)CC[C@H](O)C(C)(C)[C@@H]5CC[C@]43C)[C@@H]2C1 | 14.1 µM | > 14000 nM | > 14000 nM | inactive | inactive | – | – | > 14 µM | – | – | 14.1 µM | – | – | inactive | inactive | – | – | –
15 | CCOc1cccc(/C=C/C(C)=O)c1OC(=O)[C@@]1(C)CC[C@]2(C)CC[C@]3(C)C(=CC(=O)[C@@H]4[C@@]5(C)CC[C@H](O)C(C)(C)[C@@H]5CC[C@]43C)[C@@H]2C1 | 3.5 µM | 4900 nM | 1800 nM | – | – | – | 13.2 µM | > 15 µM | – | 2900 nM | 6.8 µM | 8800 nM | 3000 nM | – | – | – | – | –
16 | COc1ccc(/C=C/C(C)=O)c(OC(=O)[C@@]2(C)CC[C@]3(C)CC[C@]4(C)C(=CC(=O)[C@@H]5[C@@]6(C)CC[C@H](O)C(C)(C)[C@@H]6CC[C@]54C)[C@@H]3C2)c1 | 7.4 µM | 2600 nM | 5900 nM | – | – | – | > 15 µM | > 15 µM | – | 6200 nM | 1.9 µM | > 15000 nM | 15500 nM | – | – | – | – | –
17 | COc1cc(/C=C/C(C)=O)ccc1OC(=O)[C@]12CC[C@@H](C)[C@H](C)[C@H]1C1=CC[C@@H]3[C@@]4(C)CC[C@H](O)C(C)(C)[C@@H]4CC[C@@]3(C)[C@]1(C)CC2 | – | – | – | – | – | – | – | – | inactive | – | – | – | – | – | – | – | 10.5 µM | –
18 | COc1cc(/C=C/C(C)=O)ccc1OC(=O)[C@@]1(C)CC[C@]2(C)CC[C@]3(C)C(=CC(=O)[C@@H]4[C@@]5(C)CC[C@H](O)C(C)(C)[C@@H]5CC[C@]43C)[C@@H]2C1 | 1.4 µM | 1700 nM | 900 nM | – | – | – | 2.5 µM | 3.1 µM | – | 1600 nM | 0.6 µM | 2800 nM | 2000 nM | – | – | – | 1.7 µM | 2.8 µM
